This passage reports IC50 results from BindingDB's records for doi:10.1016/j.bmcl.2009.02.010 (Konkuk University, 2009).

Test [1] deals with T1, Replicase polyprotein 1ab (Severe acute respiratory syndrome coronavirus, UniProt P0C6X7). Briefly: Inhibition of SCV helicase assessed as duplex-DNA unwinding by FRET based assay. In a few lines: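 Substrate was 25-bp dsDNA with a 20-dT 5′-overhang. SCV helicase (150 nM in 20 mM HEPES pH 7.4) preincubated with compounds for 5 min at rt. Started with 5X reaction solution (5 mM MgCl2, 45 mM ATP, 25 mM DTT, 100 nM dsDNA substrate as 5X concentrations), then 2 min at 37 °C. Stopped with EDTA plus unmodified trap oligomer, with FRET read-out.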

The target in test [2] is T1, Replicase polyprotein 1ab. Put plainly: Inhibition of ATPase activity of SCV helicase assessed as phosphate release by colorimetric assay. In a few lines: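 Purified SCV NTPase/helicase (400 nM in 50 mM Tris/HCl pH 6.6) preincubated with compounds for 5 min at rt. Stopped with malachite green/molybdate reagent in 1 M HCl. A620 read after 5 min, with phosphate from a standard curve.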

As to `O=C(O)C(=O)CC(=O)c1cccc(OCc2ccccc2)c1`, the half-maximal inhibitory concentration (IC50) in test [1] and in test [2] was over 50 µM throughout.

With `O=C(O)C(=O)CC(=O)c1ccccc1OCc1ccccc1`, the 50% inhibitory concentration (IC50) in test [1] and in test [2] was over 50 µM throughout.

On to `O=C(O)C(=O)CC(=O)c1ccc(OCc2ccc(Cl)cc2)cc1` [4-(4-(4-chlorobenzyloxy)phenyl)-2-hydroxy-4-oxobut-2-enoic acid], for which the half-inhibitory concentration (IC50) in test [1] and in test [2] was over 50 µM in each case.
